Where no end group is shown, it is not given here. The star is where a group is joined. Biotin = O=C1N[C@H]2[C@H](CS[C@H]2CCCCC(=O)*)N1; TTDS = NCCCOCCOCCOCCCNC(=O)CCC(=O)*
How the values were obtained:
[1] = system: SHANK3 PDZ; test: holdup assay; type: binding, human; settings: ~4 μM PDZ
Procedure, shortened: (§1)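 Automated holdup against N-terminally biotinylated (TTDS linker) RSK1 725–735 peptides, unphosphorylated and phosphorylated, in triplicate. PDZome v2 clones were codon-optimized and expressed in E. coli, with soluble lysate adjusted to ~4 μM. BI is the PDZ fraction depleted from the fluid phase.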

[2] = target: GRID2IP-2 PDZ (Homo sapiens, UniProt A4D2P6); test: holdup assay; type: binding; settings: fraction of PDZ depleted; ~4 μM PDZ; biotinylated RSK1_725–735; triplicates
Procedure, shortened: (§2)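 Automated holdup in triplicate measured biotinylated (N-terminal TTDS linker) RSK1 725–735 peptides, unphosphorylated or phosphorylated, against E. coli-expressed PDZome v2 domains. Soluble lysate was adjusted to ~4 μM, giving 255 domains for the unphosphorylated and 252 for the phosphorylated peptide. Binding intensity (BI) is the fraction of PDZ depleted from the fluid phase. BI 0.2 was the high-confidence threshold.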

[3] = target: SNX27 PDZ (Homo sapiens, UniProt Q96L92); test: holdup assay; type: binding; settings: ~4 μM PDZ
[4] = system: MAGI3-2 PDZ; test: holdup assay; type: binding, human; settings: fraction of PDZ depleted; ~4 μM PDZ; biotinylated RSK1_725–735; triplicates
Procedure, shortened: as §2

[5] = target: GOPC PDZ (Homo sapiens, UniProt Q9HD26); test: holdup assay; type: binding; settings: fraction of PDZ depleted; ~4 μM PDZ; biotinylated RSK1_725–735; triplicates
[6] = system: NHERF2-2 PDZ; test: holdup assay; type: binding, human; settings: ~4 μM PDZ
Procedure, shortened: as §1

[7] = target: T1, SNTA1 PDZ (Homo sapiens, UniProt Q13424); test: holdup assay; type: binding; settings: fraction of PDZ depleted; ~4 μM PDZ; biotinylated RSK1_725–735; triplicates
T1 sequence (Q13424 87-170 limits assumed): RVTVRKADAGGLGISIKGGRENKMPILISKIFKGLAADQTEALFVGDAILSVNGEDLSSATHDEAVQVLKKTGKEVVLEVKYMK
Procedure, shortened: as §1

[8] = target: T2, PDZRN3-1 PDZ (Homo sapiens, UniProt Q9UPQ7); test: holdup assay; type: binding; settings: ~4 μM PDZ
T2 sequence (Q9UPQ7 249-339 limits assumed): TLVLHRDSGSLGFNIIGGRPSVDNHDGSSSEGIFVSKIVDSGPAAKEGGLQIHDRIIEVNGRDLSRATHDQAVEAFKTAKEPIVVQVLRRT
Procedure, shortened: as §1

[9] = target: T3, NHERF3-1 PDZ (Homo sapiens, UniProt Q5T2W1); test: holdup assay; type: binding; settings: ~4 μM PDZ
T3 sequence (Q5T2W1 9-90 limits assumed): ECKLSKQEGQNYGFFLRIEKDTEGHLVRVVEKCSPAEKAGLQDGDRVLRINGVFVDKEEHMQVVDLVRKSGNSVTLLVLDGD
Procedure, shortened: as §1

[10] = target: T4, SYNJ2BP PDZ (Homo sapiens, UniProt P57105); test: holdup assay; type: binding; settings: ~4 μM PDZ
T4 sequence (P57105 13-100 limits assumed): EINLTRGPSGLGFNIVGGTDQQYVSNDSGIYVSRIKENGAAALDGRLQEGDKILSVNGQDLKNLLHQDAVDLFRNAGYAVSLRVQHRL
Procedure, shortened: as §1

[11] = system: ARHGEF11 PDZ; test: holdup assay; type: binding, human; settings: fraction of PDZ depleted; ~4 μM PDZ; biotinylated RSK1_725–735; triplicates
Procedure, shortened: as §1

[12] = system: LAP2 PDZ; test: holdup assay; type: binding, human; settings: ~4 μM PDZ
Procedure, shortened: as §1

[13] = target: T5, ARHGEF12 PDZ (Homo sapiens, UniProt Q9NZN5); test: holdup assay; type: binding; settings: ~4 μM PDZ
T5 sequence (Q9NZN5 72-151 limits assumed): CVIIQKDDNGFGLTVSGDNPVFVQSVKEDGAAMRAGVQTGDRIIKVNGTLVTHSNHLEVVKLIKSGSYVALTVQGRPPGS
Procedure, shortened: as §1

[14] = target: T6, MAST2 PDZ (Homo sapiens, UniProt Q6P0Q8); test: holdup assay; type: binding; settings: fraction of PDZ depleted; ~4 μM PDZ; biotinylated RSK1_725–735; triplicates
T6 sequence (Q6P0Q8 1104-1192 limits assumed): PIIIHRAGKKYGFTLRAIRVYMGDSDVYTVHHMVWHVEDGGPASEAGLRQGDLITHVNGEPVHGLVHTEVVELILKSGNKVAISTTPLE
Procedure, shortened: as §1

[15] = target: T7, SNTG2 PDZ (Homo sapiens, UniProt Q9NY99); test: holdup assay; type: binding; settings: ~4 μM PDZ
T7 sequence (Q9NY99 73-156 limits assumed): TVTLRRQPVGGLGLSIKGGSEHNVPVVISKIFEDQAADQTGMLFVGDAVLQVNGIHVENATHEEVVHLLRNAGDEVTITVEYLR
Procedure, shortened: as §1

[16] = target: MAGI1-2 PDZ (Homo sapiens, UniProt Q96QZ7); test: holdup assay; type: binding; settings: ~4 μM PDZ
Procedure, shortened: as §1

[17] = target: T8, PDZD7-3 PDZ (Homo sapiens, UniProt Q9H5P4); test: holdup assay; type: binding; settings: ~4 μM PDZ
T8 sequence (Q9H5P4 862-934 limits assumed): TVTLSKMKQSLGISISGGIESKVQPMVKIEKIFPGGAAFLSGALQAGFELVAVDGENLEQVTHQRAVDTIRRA
Procedure, shortened: as §1

[18] = target: MAGI2-2 PDZ (Homo sapiens, UniProt Q86UL8); test: holdup assay; type: binding; settings: ~4 μM PDZ
Procedure, shortened: as §1

[19] = system: human PDZ domains (PDZome); test: holdup assay, PDZome-binding profile; settings: PDZome profile
Procedure, shortened: as §2

[20] = target: T9, PARD3B-1 PDZ (Homo sapiens, UniProt Q8TEW8); test: holdup assay; type: binding; settings: fraction of PDZ depleted; ~4 μM PDZ; biotinylated RSK1_725–735; triplicates
T9 sequence (Q8TEW8 201-289 limits assumed): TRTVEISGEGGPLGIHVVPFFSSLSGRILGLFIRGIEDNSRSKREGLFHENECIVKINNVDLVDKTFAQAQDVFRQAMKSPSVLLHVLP
Procedure, shortened: as §2

[21] = system: GRASP PDZ; test: holdup assay; type: binding, human; settings: ~4 μM PDZ
Procedure, shortened: as §1

[22] = system: LIMK2 PDZ; test: holdup assay; type: binding, human; settings: ~4 μM PDZ
Procedure, shortened: as §1

[23] = target: T10, PDZRN4-1 PDZ (Homo sapiens, UniProt Q6ZMN7); test: holdup assay; type: binding; settings: fraction of PDZ depleted; ~4 μM PDZ; biotinylated RSK1_725–735; triplicates
T10 sequence (Q6ZMN7 224-314 limits assumed): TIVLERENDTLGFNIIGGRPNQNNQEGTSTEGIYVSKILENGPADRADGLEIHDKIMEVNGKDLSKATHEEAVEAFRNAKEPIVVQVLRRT
Procedure, shortened: as §2

[24] = system: DFNB31-3 PDZ; test: holdup assay; type: binding, human; settings: ~4 μM PDZ
Procedure, shortened: as §1

[25] = fraction of PDZ depleted, biotinylated RSK1_725–735, triplicates
[26] = read-out: KD, estimated, from BI, estimated 17 μM peptide

Sequence of MAGI2-2 PDZ (Q86UL8 426-510 limits assumed): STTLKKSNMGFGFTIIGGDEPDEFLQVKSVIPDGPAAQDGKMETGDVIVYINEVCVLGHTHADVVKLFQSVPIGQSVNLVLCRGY
Sequence of MAGI1-2 PDZ (Q96QZ7 472-554 limits assumed): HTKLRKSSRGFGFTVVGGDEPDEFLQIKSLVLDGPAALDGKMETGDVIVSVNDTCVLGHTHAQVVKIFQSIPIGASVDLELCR
Sequence of GRID2IP-2 PDZ (A4D2P6 279-356 limits assumed): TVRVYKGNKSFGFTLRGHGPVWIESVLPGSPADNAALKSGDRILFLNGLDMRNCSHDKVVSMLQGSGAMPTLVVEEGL

- binding intensity (BI) [1, 25]: 0.27 ± 0.03
- Kd [1, 26]: 43 µM
- binding intensity (BI) [2]: 0.67 ± 0.02
- binding intensity (BI) [3, 25]: 0.08 ± 0.07
- Kd [3, 26]: > 100 µM
- binding intensity (BI) [4]: 0.28 ± 0.03
- binding intensity (BI) [5]: 0.63 ± 0.05
- binding intensity (BI) [6, 25]: 0.20 ± 0.04
- Kd [6, 26]: 64.8 µM
- binding intensity (BI) [7]: 0.31 ± 0.04
- binding intensity (BI) [8, 25]: 0.26 ± 0.01
- Kd [8, 26]: 45.4 µM
- binding intensity (BI) [9, 25]: 0.41 ± 0.01
- Kd [9, 26]: 22.1 µM
- binding intensity (BI) [10, 25]: 0.26 ± 0.07
- Kd [10, 26]: 45.4 µM
- binding intensity (BI) [11]: 0.28 ± 0.06
- binding intensity (BI) [12, 25]: −0.02 ± 0.05
- Kd [12, 26]: > 100 µM
- binding intensity (BI) [13, 25]: 0.77 ± 0.02
- Kd [13, 26]: 4.2 µM
- binding intensity (BI) [14]: 0.74 ± 0.03
- binding intensity (BI) [15, 25]: 0.41 ± 0.02
- Kd [15, 26]: 22.1 µM
- binding intensity (BI) [16, 25]: 0.43 ± 0.02
- Kd [16, 26]: 20.3 µM
- binding intensity (BI) [17, 25]: 0.60 ±0.03
- Kd [17, 26]: 9.7 µM
- binding intensity (BI) [18, 25]: 0.42 ± 0.01
- Kd [18, 26]: 21.2 µM
- average BI [19]: 0.42
- maximal BI [19]: 0.77
- binding intensity (BI) [20]: 0.52 ± 0.05
- binding intensity (BI) [21, 25]: 0.29 ± 0.01
- Kd [21, 26]: 38.8 µM
- binding intensity (BI) [22, 25]: 0.01 ± 0.06
- Kd [22, 26]: > 100 µM
- binding intensity (BI) [23]: 0.51 ± 0.02
- binding intensity (BI) [24, 25]: 0.23 ± 0.04
- Kd [24, 26]: 53.8 µM
Substance: unphosphorylated RSK1 peptide: C-terminal RSK1 PBM peptide; RSK1_725–735 (holdup, SPR), RSK1_729–735 (direct FP), RSK1_683–735 (competitive FP) ({Biotin-TTDS}-RRVRKLPSTTL)

— PMC6424611 (Journal of molecular biology, 2019)
